Calls of active or inactive are those of the source. No cut-off for these calls is given here.
What was measured:
Assay type in all cases: functional
[1] = test system: Bordetella bronchiseptica; experiment: Antimicrobial activity against Bordetella bronchiseptica ATCC 4617 at 25 ug/ml by agar diffusion method; conditions: for zone of inhibition at 25 µg/mL: read-out: DIZ
How it was run: (§1)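 Agar diffusion on Mueller-Hinton agar. Bacterial strains came from the NODCAR Microbiology laboratory culture collection. Ampicillin was the reference standard.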

Escherichia coli = experiment: Antimicrobial activity against Escherichia coli ATCC 14169 at 25 ug/ml by agar diffusion method; conditions: for zone of inhibition at 25 µg/mL: read-out: DIZ; how it was run: as §1
Bacillus pumilus = experiment: Antimicrobial activity against Bacillus pumilus ATCC 14884 at 25 ug/ml by agar diffusion method; conditions: for zone of inhibition at 25 µg/mL: read-out: DIZ; how it was run: as §1
Bacillus subtilis = experiment: Antimicrobial activity against Bacillus subtilis ATCC 6633 at 25 ug/ml by agar diffusion method; conditions: for zone of inhibition at 25 µg/mL: read-out: DIZ; how it was run: as §1
Staphylococcus aureus = experiment: Antimicrobial activity against Staphylococcus aureus ATCC 29737 at 25 ug/ml by agar diffusion method; conditions: for zone of inhibition at 25 µg/mL: read-out: DIZ; how it was run: as §1
[2] = test system: Staphylococcus epidermidis; experiment: Antimicrobial activity against Staphylococcus epidermidis ATCC 12228 at 25 ug/ml by agar diffusion method; conditions: for zone of inhibition at 25 µg/mL: read-out: DIZ; how it was run: as §1
Candida albicans = experiment: Antifungal activity against Candida albicans ATCC 10231 at 25 ug/ml by agar diffusion method
How it was run: (§2)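 Agar diffusion on Sabouraud's agar. Fungal strains came from the NODCAR Microbiology laboratory culture collection. Mycostatine was the reference standard.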

Saccharomyces cerevisiae = experiment: Antifungal activity against Saccharomyces cerevisiae ATCC 9080 at 25 ug/ml by agar diffusion method; how it was run: as §2

Row | Compound | diameter of the inhibition zone (DIZ) [1] | diameter of the inhibition zone (DIZ) (Escherichia coli) | diameter of the inhibition zone (DIZ) (Bacillus pumilus) | diameter of the inhibition zone (DIZ) (Bacillus subtilis) | diameter of the inhibition zone (DIZ) (Staphylococcus aureus) | diameter of the inhibition zone (DIZ) [2] | diameter of the inhibition zone (DIZ) (Candida albicans) | diameter of the inhibition zone (DIZ) (Saccharomyces cerevisiae) | zone of inhibition at 25 µg/mL (Staphylococcus aureus) [mm] | zone of inhibition at 25 µg/mL [2] [mm] | zone of inhibition at 25 µg/mL [1] [mm] | zone of inhibition at 25 µg/mL (Escherichia coli) [mm] | zone of inhibition at 25 µg/mL (Bacillus pumilus) [mm] | zone of inhibition at 25 µg/mL (Bacillus subtilis) [mm] | zone of inhibition at 25 µg/mL (Candida albicans; read-out: DIZ) [mm] | zone of inhibition at 25 µg/mL (Saccharomyces cerevisiae; read-out: DIZ) [mm] | inhibition zone (IZ) (Saccharomyces cerevisiae) [mm]
1 | CCN(CC)c1ccc2c(-c3ccc(Br)cc3)c(C#N)c(=O)oc2c1 | inactive | inactive | inactive | inactive | inactive | inactive | inactive | inactive |  |  |  |  |  |  |  |  | 
2 | CCOC(=O)C1=C(N)Oc2cc(N(CC)CC)ccc2C1c1ccc(F)cc1 (stereo unspecified) | inactive | inactive | inactive | inactive |  |  | inactive | inactive | 14 | 14 |  |  |  |  |  |  | 
3 | CCN(CC)c1ccc2c(c1)OC(N(C(C)=O)C(C)=O)=C(C#N)C2c1ccc(Cl)cc1 (stereo unspecified) | inactive | inactive | inactive | inactive | inactive | inactive | inactive | inactive |  |  |  |  |  |  |  |  | 
4 | CC1(C)S[C@@H]2[C@H](NC(=O)[C@H](N)c3ccccc3)C(=O)N2[C@H]1C(=O)O [AMPICILLIN] |  |  |  |  |  |  |  |  | 26 | 25 | 24 | 25 | 20 | 25 |  |  | 
5 | CCN(CC)c1ccc2c(c1)Oc1nc(C)[nH]c(=O)c1C2c1ccc(Cl)cc1 (stereo unspecified) | inactive | inactive | inactive | inactive | inactive | inactive | inactive | inactive |  |  |  |  |  |  |  |  | 
6 | CCN(CC)c1ccc2c(c1)OC(/N=C/c1ccccc1)=C(C#N)C2c1ccc(Cl)cc1 (stereo unspecified) | inactive | inactive | inactive | inactive | inactive | inactive | inactive | inactive |  |  |  |  |  |  |  |  | 
7 | CCO/C=N/C1=C(C#N)C(c2ccc(Cl)cc2)c2ccc(N(CC)CC)cc2O1 (stereo unspecified) | inactive | inactive | inactive | inactive | inactive | inactive | inactive | inactive |  |  |  |  |  |  |  |  | 
8 | CCN(CC)c1ccc2c(c1)OC(/N=C/N(C)C)=C(C#N)C2c1ccc(Cl)cc1 (stereo unspecified) | inactive | inactive | inactive | inactive | inactive | inactive | inactive | inactive |  |  |  |  |  |  |  |  | 
9 | CCOC(=O)C1=C(N)Oc2cc(N(CC)CC)ccc2C1c1ccc(Cl)cc1 (stereo unspecified) | inactive | inactive | inactive | inactive | inactive | inactive | inactive | inactive |  |  |  |  |  |  |  |  | 
10 | CCN(CC)c1ccc2c(c1)OC(/N=C/N)=C(C#N)C2c1ccc(Cl)cc1 (stereo unspecified) | inactive | inactive | inactive | inactive | inactive | inactive | inactive | inactive |  |  |  |  |  |  |  |  | 
11 | CCN(CC)c1ccc2c(c1)Oc1ncnc(N)c1C2c1ccc(Cl)cc1 (stereo unspecified) |  |  |  |  |  |  |  |  | 25 | 24 | 21 | 20 | 25 | 21 | 15 | 20 | 
12 | CCN(CC)c1ccc2c(-c3ccc(Cl)cc3)c(C#N)c(=O)oc2c1 | inactive | inactive | inactive | inactive | inactive | inactive | inactive | inactive |  |  |  |  |  |  |  |  | 
13 | CCN(CC)c1ccc2c(-c3ccc(F)cc3)c(C#N)c(=O)oc2c1 | inactive | inactive | inactive | inactive |  |  | inactive | inactive | 13 | 14 |  |  |  |  |  |  | 
14 | CCN(CC)c1ccc2c(c1)OC(N)=C(C#N)C2c1ccc(Cl)cc1 (stereo unspecified) | inactive | inactive | inactive | inactive |  |  | inactive | inactive | 14 | 15 |  |  |  |  |  |  | 
15 | NYSTATIN |  |  |  |  |  |  |  |  |  |  |  |  |  |  |  |  | 24

Source: ChEMBL document CHEMBL1667789, “Synthesis of 4H-chromene, coumarin, 12H-chromeno[2,3-d]pyrimidine derivatives and some of their antimicrobial and cytotoxicity activities” (2011)
